Assay results: ChEMBL document CHEMBL1134611, “Agonist activity at the kinin B1 receptor: structural requirements of the central tetrapeptide” (J Med Chem, 2001)
Calls of active or inactive are those of the source. No cut-off for these calls is given here. Numbered stars: 1 amine (or outer) side, 2 acyl side, 3 side chain; on linkers, the order of the positions; unused ones are H or OH. Square brackets hold non-standard residues; d marks the D form. Peptide text beside a SMILES is read from it. X2 = O=C(C1(N[*:1])CCCCCCCCCCC1)[*:2]; X1 = O=C(C1(N[*:1])CCCCCCCC1)[*:2]; 12Ado = NCCCCCCCCCCCC(=O)O; Ac8c = NC1(C(=O)O)CCCCCCC1; Ac7c = NC1(C(=O)O)CCCCCC1; Ac6c = NC1(C(=O)O)CCCCC1

Columns and labels:
[1] = target: T1, B1 bradykinin receptor (Rattus norvegicus) (UniProt P97583); test: Agonistic activity against Bradykinin receptor B1 of rat ileum longitudinal smooth muscle; Inactive; type: functional, tissue-based
T1 sequence (whole entry): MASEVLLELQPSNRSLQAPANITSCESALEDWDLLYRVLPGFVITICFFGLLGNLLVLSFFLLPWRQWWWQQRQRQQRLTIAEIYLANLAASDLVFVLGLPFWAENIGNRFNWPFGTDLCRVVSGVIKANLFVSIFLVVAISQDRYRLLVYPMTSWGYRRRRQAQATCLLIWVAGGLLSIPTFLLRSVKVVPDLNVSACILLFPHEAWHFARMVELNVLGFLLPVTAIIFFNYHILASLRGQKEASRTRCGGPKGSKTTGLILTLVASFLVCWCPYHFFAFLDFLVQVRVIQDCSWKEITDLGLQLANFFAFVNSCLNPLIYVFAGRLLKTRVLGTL
In short: (§1)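 Rat ileum longitudinal muscle-myenteric plexus strips in oxygenated (95% O2, 5% CO2) Krebs' solution with indomethacin and guanethidine (3 µM each), chlorpheniramine and atropine (1 µM each). Cumulative concentration-response curves of contraction, run with thiorphan, bestatin and captopril (1 µM each). pD2 = -log molar agonist concentration giving 50% of maximal effect; mean ± SEM, 4-10 experiments.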

[2] = target: T1, B1 bradykinin receptor (Rattus norvegicus); test: Agonistic activity against Bradykinin receptor B1 of rat ileum longitudinal smooth muscle; type: functional, tissue-based; in short: as §1

| Compound | IA [1] | pD2 [2] |
| --- | --- | --- |
| NCCCC[C@H](N)C(=O)N[C@@H](CCCN=C(N)N)C(=O)NCCCCCCCCCCCC(=O)N[C@@H](CO)C(=O)N1CCC[C@H]1C(=O)N[C@@H](Cc1ccccc1)C(=O)O (H-KR[12Ado]SPF-OH) | – | 6 |
| NCCCC[C@H](N)C(=O)N[C@@H](CCCN=C(N)N)C(=O)NCC(=O)NC1(C(=O)NCC(=O)N[C@@H](CO)C(=O)N2CCC[C@H]2C(=O)N[C@@H](Cc2ccccc2)C(=O)O)CCCCC1 (H-KRG[Ac6c]GSPF-OH) | – | 5.1 |
| NCCCC[C@H](N)C(=O)N[C@@H](CCCN=C(N)N)C(=O)NCC(=O)NC1(C(=O)NCC(=O)N[C@@H](CO)C(=O)N2CCC[C@H]2C(=O)N[C@@H](Cc2ccccc2)C(=O)O)CCCCCCC1 (H-KRG[Ac8c]GSPF-OH) | – | 5.7 |
| NCCCC[C@H](N)C(=O)N[C@@H](CCCN=C(N)N)C(=O)NCC(=O)NC1(C(=O)NCC(=O)N[C@@H](CO)C(=O)N2CCC[C@H]2C(=O)N[C@@H](Cc2ccccc2)C(=O)O)CCCCCCCCCCC1 (H-KRG[X2]GSPF-OH) | – | 5.5 |
| NCCCC[C@H](N)C(=O)N[C@@H](CCCN=C(N)N)C(=O)NCC(=O)NC1(C(=O)NCC(=O)N[C@@H](CO)C(=O)N2CCC[C@H]2C(=O)N[C@@H](Cc2ccccc2)C(=O)O)CCCCCC1 (H-KRG[Ac7c]GSPF-OH) | – | 5.4 |

Further lines, results first:

| IA [1] | pD2 [2] | Compound |
| --- | --- | --- |
| inactive | – | H-KRGGGSPF-OH |
| inactive | – | NCCCC[C@H](N)C(=O)N[C@@H](CCCN=C(N)N)C(=O)NC1(C(=O)N[C@@H](CO)C(=O)N2CCC[C@H]2C(=O)N[C@@H](Cc2ccccc2)C(=O)O)CCCCCC1 (H-KR[Ac7c]SPF-OH) |
| – | 5.4 | NCCCC[C@H](N)C(=O)N[C@@H](CCCN=C(N)N)C(=O)NCC(=O)NC1(C(=O)NCC(=O)N[C@@H](CO)C(=O)N2CCC[C@H]2C(=O)N[C@@H](Cc2ccccc2)C(=O)O)CCCCCCCC1 (H-KRG[X1]GSPF-OH) |
